Published values of several laboratories.
PDE4D: 3',5'-cyclic-AMP phosphodiesterase 4D (PDE4D, Homo sapiens, UniProt Q08499)
CDK7 with cyclin H: Cyclin-dependent kinase 7, with cyclin H (CDK7, Homo sapiens, UniProt P50613)
SYK: Tyrosine-protein kinase SYK (SYK, Homo sapiens, UniProt P43405)

SMILES	target	effect on	action	technique	tested at	setting	inhibition [%]
Clc1ccc2c(C3CCN(CCc4c[nH]c5ccccc45)CC3)c[nH]c2c1	5-hydroxytryptamine receptor 1B (HTR1B, Homo sapiens, UniProt P28222)	ligand displacement		radioligand	10 µM		100
O=c1c(O)c(-c2ccc(O)c(O)c2)oc2cc(O)cc(O)c12	PDE4D	enzyme activity	inhibitor	radiometric	5 µM		75.2
COc1ccc(CC2NCCc3cc(OC)c(OC)cc32)cc1OC (centres unmarked)	CDK7 with cyclin H	enzyme activity	inhibitor	ADP detection	10 µM		22.5
Cn1cc(-c2cc(F)cc(N3CCn4c(cc5c4CCCC5)C3=O)c2CO)cc(Nc2ccc(N3CCN(C4COC4)CC3)cn2)c1=O	Protein kinase C gamma type (PRKCG, Homo sapiens, UniProt P05129)	enzyme activity	inhibitor		0.1 µM		12
CCOC(=O)C1=C(C)NC(c2ccccc2)=C(C(=O)OCc2ccccc2)C1C#Cc1ccccc1 (centres unmarked)	Adenosine receptor A2a (Adora2a, Mus musculus, UniProt Q60613)	ligand displacement		radioligand	10 µM	cell membranes	0
O=C(O)CC(O)(CC(=O)O)C(=O)O	PDE4D	enzyme activity	inhibitor	radiometric	50 µM		99.2
CC[C@@]1(O)C(=O)OCc2c1cc1n(c2=O)Cc2cc3ccccc3nc2-1	CDK7 with cyclin H	enzyme activity	inhibitor	ADP detection	10 µM		20.7
O=C(/C=C/c1ccc(O)cc1)c1ccc(O)cc1O	PDE4D	enzyme activity	inhibitor	radiometric	50 µM		52
COc1cc(Nc2ncc(F)c(Nc3ccc4c(n3)NC(=O)C(C)(C)O4)n2)cc(OC)c1OC	Serine/threonine-protein kinase MAK (MAK, Homo sapiens, UniProt P20794)	binding		competition with immobilised ligand	10 µM		0
C=C(C)[C@@H]1CC=C2C(=CC[C@]3(C)[C@@H]([C@@H](CCC=C(C)C)C(=O)O)[C@H](O)C[C@@]23C)[C@@]1(C)CCC(=O)O	PDE4D	enzyme activity	inhibitor	radiometric	5 µM		54.3
C[C@H](C(=O)N[C@H]1COc2ccccc2[C@@H]1S(C)(=O)=O)c1ccc(F)cc1	Phospholipase A2, major isoenzyme (PLA2G1B, Sus scrofa, UniProt P00592)	cell-free assay	inhibitor		10 µM		-6
COc1cc([C@@H]2c3cc4c(cc3[C@H](O)[C@H]3COC(=O)[C@H]23)OCO4)cc(OC)c1OC	CDK7 with cyclin H	enzyme activity	inhibitor	ADP detection	10 µM		17.2
C#Cc1n[nH]c2c(-c3cn(C(C)c4ccccn4)c(=O)[nH]c3=O)cc(F)cc12 (centres unmarked)	SYK	enzyme activity	inhibitor		1 µM		-7.5
COc1ccc(Cc2nccc3cc(OC)c(OC)cc23)cc1OC	CDK7 with cyclin H	enzyme activity	inhibitor	ADP detection	10 µM		-1.4
O=C1C[C@@H](c2ccc(O[C@@H]3O[C@H](CO)[C@@H](O)[C@H](O)[C@H]3O)cc2)Oc2cc(O)ccc21	PDE4D	enzyme activity	inhibitor	radiometric	50 µM		14
C=C[C@H]1C[N@@]2CC[C@H]1C[C@@H]2[C@@H](O)c1ccnc2ccccc12	CDK7 with cyclin H	enzyme activity	inhibitor	ADP detection	10 µM		12.9
c1ccc(C(NCCNC(c2ccccc2)c2ccccc2)c2ccccc2)cc1	Protein phosphatase 3 catalytic subunit alpha (PPP3CA, Homo sapiens, UniProt Q08209)	enzyme activity	inhibitor		10 µM		32
COc1cc(CNC(=O)CCCC/C=C/C(C)C)ccc1O	CDK7 with cyclin H	enzyme activity	inhibitor	ADP detection	10 µM		31.4
C#Cc1n[nH]c2c(-c3cn([C@@H](C)c4ccccc4)c(=O)[nH]c3=O)cc(F)cc12	SYK	enzyme activity	inhibitor		0.1 µM		1.6
COc1cc2c(c(OC)c1OC)-c1ccc(OC)c(=O)cc1[C@@H](NC(C)=O)CC2	CDK7 with cyclin H	enzyme activity	inhibitor	ADP detection	10 µM		-0.4
CC(C)=CCc1cc(-c2coc3cc(O)cc(O)c3c2=O)cc(O)c1O	PDE4D	enzyme activity	inhibitor	radiometric	5 µM		84.6
CC(C)N1CCC[C@H]1CNC(=O)c1cn(C2CCCC2)c(=O)c2c1c1ccccc1n2C	Prostaglandin E2 receptor EP4 subtype (PTGER4, Homo sapiens, UniProt P35408)	ligand displacement		radioligand	10 µM		30
O=C(O)CCCCCCCC(=O)O	PDE4D	enzyme activity	inhibitor	radiometric	50 µM		47.1
CN(C)C(=O)COC(=O)Cc1ccc(OC(=O)c2ccc(NC(=N)N)cc2)cc1	Prothrombin (F2, Homo sapiens, UniProt P00734)	enzyme activity	inhibitor		50 µM		99.1
COc1cc(O)ccc1/C=C/C(=O)c1ccc(O)cc1	PDE4D	enzyme activity	inhibitor	radiometric	50 µM		62.8
O=C(Nc1cccnn1)N1CCN([C@@H]2CCOc3cc(C(F)(F)F)ccc32)CC1	Bombesin receptor subtype-3 (BRS3, Homo sapiens, UniProt P32247)	cell-free assay			20 µM		37
